Screens as filed in PubChem BioAssay.
TRPC6 activator – mouse TRPC6 channel activation; B-score at 10 µM; HEK293-TRPC6 membrane potential dye fluorescence; hits give high values; Q61143; 310,000 compounds, 0.13% hits; AID 2550;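 active means B-score of the integrated fluorescence ratio above library mean plus 3 SD, and starting fluorescence ratio within library mean plus 5 SD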;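 further: higher score means more depolarization so channel activation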
DNA FID counter – counter-screen for HCV NS3 helicase inhibitors: DNA intercalator displacement | DNA fluorescent intercalator displacement, fluorescence | inhibition, % at 7.9 µM | 290,000 compounds, 0.17% hits; in the data active means inhibition above about 37%;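 further: 0% = vehicle and 100% = reference compound; higher means more ethidium bromide displaced from hairpin DNA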
TRPC4 agonist – opens the mouse TRPC4 cation channel; B-score at 10 µM; 310,000 compounds, 0.49% hits; HEK293 TRPC4beta/mu-opioid, Fluo4 calcium fluorescence; hits give high values; Q9QUQ5;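 active means B-score above 5 SD of library B-scores, and initial fluorescence ratio not above library mean plus 5 SD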;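 further: positive B-score marks a calcium rise read as TRPC4 activation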
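Assay system: HEK293 stable line with TRPC4beta plus mu-opioid receptor; schedule: 45 min room-temperature Fluo4 loading, 110 s read; technique: kinetic Fluo4 calcium fluorescence; evaluation: integrated baseline-normalised fluorescence ratio, converted to per-well B score; controls: buffer (low) and maximal DAMGO (high)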
TRPC6 inhibitor – blocks the mouse TRPC6 cation channel; B-score at 10 µM; Q61143; HEK293-TRPC6, membrane potential dye, ACh-evoked depolarization; hits give low values; 310,000 compounds, 1.1% hits;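 active means B-score under library mean minus 3 SD, initial fluorescence not abnormally high, positive integrated signal ratio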;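 further: B-score derived from integrated fluorescence ratio over the kinetic read; more negative B-score means stronger inhibition of depolarization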
TRPC4 block – blocks the mouse TRPC4 cation channel. HEK293 TRPC4beta/mu-opioid, DAMGO-evoked Fluo4 calcium flux; hits give low values. 300,000 compounds, 0.39% hits. Q9QUQ5. B-score at 10 µM;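 active means B-score over 3 SD under the library average, no early fluorescence shift, positive overall ratio signal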
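Assay system: Stable TRPC4beta/mu-opioid receptor HEK293 cells | Reagent: DAMGO in two steps, submaximal then maximal | Compound dosing: Single concentration per test compound | Signal: Fluo4 Ca2+ flux fluorescence | Evaluation: Per-well B score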
TRPC4 potent – allosteric potentiators of mouse TRPC4 channel | 310,000 compounds, 0.42% hits | Q9QUQ5 | B-score at 10 µM | HEK293 TRPC4beta/mu-opioid, DAMGO EC20, Fluo-4 Ca2+ flux; hits give high values;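 active means B-score of calcium response area above 5 SD of library B-scores, with initial fluorescence ratio within 5 SD of library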;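 further: B-score of integrated fluorescence ratio over time as area under calcium response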
* hit, by the source's call. Shown are actives, neighbours in structure and some others; about 2.3% of the full set was active somewhere.

For CC1CC(C)CN(C(=O)Cn2c(=O)n(CCCC(=O)NCc3ccco3)c(=O)c3sccc32)C1 (configuration not stated) the results were TRPC6 activator inactive, DNA FID counter -28, TRPC4 agonist inactive, TRPC6 inhibitor inactive, TRPC4 block inactive and TRPC4 potent inactive.
For O=C(c1cc2c(s1)CCCCC2)N1CCN(c2ncccn2)CC1 the results were TRPC6 activator inactive, DNA FID counter -37, TRPC4 agonist inactive, TRPC6 inhibitor inactive, TRPC4 block inactive and TRPC4 potent inactive.
Screening Cc1cc(Cl)c(OCCn2ccnc2)c(Br)c1 returned TRPC6 activator inactive, DNA FID counter 6, TRPC4 agonist inactive, TRPC6 inhibitor inactive, TRPC4 block inactive and TRPC4 potent inactive.
`COC(=O)c1c(NC(NC(C)=O)C(Cl)(Cl)Cl)sc2c1CCCC2` (configuration not stated) gave TRPC6 activator inactive, DNA FID counter -19, TRPC4 agonist inactive, TRPC6 inhibitor inactive, TRPC4 block inactive and TRPC4 potent inactive.
`COC(=O)N/N=C/c1cn(Cc2ccc(F)cc2)c2ccccc12` gave TRPC6 activator inactive, DNA FID counter -14, TRPC4 agonist inactive, TRPC6 inhibitor inactive, TRPC4 block inactive and TRPC4 potent inactive.
`O=C(O)c1cccc(S(=O)(=O)Nc2ccccc2C(=O)NCCc2ccccc2)c1` gave TRPC6 activator inactive, DNA FID counter -23, TRPC4 agonist inactive, TRPC6 inhibitor inactive, TRPC4 block inactive and TRPC4 potent inactive.
`OCc1nc2ccccc2n1CCOc1ccccc1` gave TRPC6 activator inactive, TRPC4 agonist inactive, TRPC6 inhibitor inactive, TRPC4 block -6* and TRPC4 potent inactive.
Screening COc1ccc(NC(=O)c2ccccc2N2C(=O)C3C4C=CC(C5CC45)C3C2=O)c(OC)c1 (configuration not stated) returned TRPC6 activator inactive, DNA FID counter -24, TRPC4 agonist inactive, TRPC6 inhibitor inactive, TRPC4 block inactive and TRPC4 potent inactive.
Cc1nc(Nc2ccccc2)sc1C(=O)Nc1ccccc1 was read as TRPC6 activator inactive, DNA FID counter -10, TRPC4 agonist inactive, TRPC6 inhibitor inactive, TRPC4 block inactive and TRPC4 potent inactive.
Screening COc1ccc2c(Cl)c(-c3nnc(SCC(=O)c4ccccc4)n3C)sc2c1 returned TRPC6 activator inactive, DNA FID counter -4, TRPC4 agonist 104*, TRPC6 inhibitor inactive, TRPC4 block inactive and TRPC4 potent inactive.
For CC(C)Oc1cccc(C(=O)C2CCCN(Cc3cnn(C(C)C)c3)C2)c1 (configuration not stated) the results were TRPC6 activator inactive, DNA FID counter 6, TRPC4 agonist inactive, TRPC6 inhibitor inactive, TRPC4 block -6* and TRPC4 potent inactive.
`O=C(CCc1nc2ccccc2c(=O)[nH]1)N1CCN(S(=O)(=O)c2ccc(Cl)c(C(F)(F)F)c2)CC1` gave TRPC6 activator inactive, TRPC4 agonist inactive, TRPC6 inhibitor inactive, TRPC4 block inactive and TRPC4 potent inactive.
For CC(=O)c1ccc(N2CCN(CC(O)COC(c3ccccc3)c3ccccc3C)CC2)cc1 (configuration not stated) the results were TRPC6 activator inactive, DNA FID counter 7, TRPC4 agonist inactive, TRPC6 inhibitor inactive, TRPC4 block inactive and TRPC4 potent 12*.
Screening CCCCCn1c(=O)[nH]c2cc(C(=O)NCCCN(C)Cc3ccccc3)ccc2c1=O returned TRPC6 activator inactive, DNA FID counter 9, TRPC4 agonist inactive, TRPC6 inhibitor inactive, TRPC4 block inactive and TRPC4 potent 12*.
`Cc1sc(NC(=O)C2CCCCC2C(=O)O)c(C(N)=O)c1-c1ccc(C(C)(C)C)cc1` (configuration not stated) gave TRPC6 activator inactive, DNA FID counter -13, TRPC4 agonist inactive, TRPC6 inhibitor inactive, TRPC4 block -5* and TRPC4 potent inactive.
CN(C)CCSc1nnc2sc3ccccc3n12 was read as TRPC6 activator inactive, DNA FID counter 1, TRPC4 agonist inactive, TRPC6 inhibitor inactive, TRPC4 block inactive and TRPC4 potent 11*.
`COc1ccc2c(Cl)c(-c3nnc(SCC(N)=O)n3C)sc2c1` gave TRPC6 activator inactive, DNA FID counter -13, TRPC4 agonist inactive, TRPC6 inhibitor inactive, TRPC4 block inactive and TRPC4 potent inactive.
For O=c1c2cc(Br)ccc2nc(-c2ccc(Cl)cc2)n1O the results were TRPC6 activator inactive, DNA FID counter -14, TRPC4 agonist 175*, TRPC6 inhibitor inactive, TRPC4 block inactive and TRPC4 potent inactive.
`O=C(NCc1ccco1)c1ccc2c(c1)S(=O)(=O)c1ccccc1C2=O` gave TRPC6 activator inactive, TRPC4 agonist inactive, TRPC6 inhibitor inactive, TRPC4 block inactive and TRPC4 potent inactive.
Screening Cc1csc2c(N3CCN(C(=S)Nc4ccc(F)cc4F)CC3)ncnc12 returned TRPC6 activator inactive, DNA FID counter -16, TRPC4 agonist 124*, TRPC6 inhibitor inactive, TRPC4 block inactive and TRPC4 potent inactive.
For CC(=O)Nc1cccc(NC(=O)c2ccc3[nH]c(C)c(C)c3c2)c1 the results were TRPC6 activator inactive, DNA FID counter -11, TRPC4 agonist inactive, TRPC6 inhibitor inactive, TRPC4 block inactive and TRPC4 potent inactive.
`Nc1ccc(Oc2ccccc2-c2ccccc2)cc1` gave TRPC6 activator inactive, TRPC4 agonist inactive, TRPC6 inhibitor inactive, TRPC4 block inactive and TRPC4 potent 14*.
O=C(NNC(=S)NC(=O)c1ccco1)c1ccc(F)cc1 was read as TRPC6 activator inactive, DNA FID counter -5, TRPC4 agonist 67*, TRPC6 inhibitor inactive, TRPC4 block inactive and TRPC4 potent inactive.
Nc1ccc(C(=O)N/N=C/c2cn(Cc3ccccc3F)c3ccccc23)cc1 was read as TRPC6 activator inactive, DNA FID counter -15, TRPC4 agonist inactive, TRPC6 inhibitor inactive, TRPC4 block inactive and TRPC4 potent 11*.
`O=C(NCCN1CCOCC1)c1cc2sccc2n1Cc1ccc(F)cc1` gave TRPC6 activator inactive, DNA FID counter 1, TRPC4 agonist inactive, TRPC6 inhibitor inactive, TRPC4 block -7* and TRPC4 potent inactive.
Screening COc1cccc(CN2CCNC(=O)C2CC(=O)N(C)C2CCCCC2)c1OC (configuration not stated) returned TRPC6 activator inactive, DNA FID counter -42, TRPC4 agonist inactive, TRPC6 inhibitor inactive, TRPC4 block inactive and TRPC4 potent inactive.
CCOC(=O)c1ccc2c(c1)n(CC)c(C)[n+]2CC was read as TRPC6 activator inactive, DNA FID counter 1, TRPC4 agonist inactive, TRPC6 inhibitor inactive, TRPC4 block inactive and TRPC4 potent inactive.
